b-catenin transl: modulators of beta-catenin nuclear translocation, primary screen, imaging, HeLa cells, immunofluorescence, high-content. AID 1665, 2009. nuclear translocation activity, % at 5 µM. 190,000 tested, 0.3% active;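 active = nuclear translocation activity above 50% at 5 µM, with a well cell count of 50 or more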;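 also: per-cell ratio of nuclear to cytoplasmic median beta-catenin stain intensity; plate controls were DMSO negative control for no effect and GSK-3 inhibitor IX positive control for full effect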
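System: HeLa cells, endogenous beta-catenin; compound dosing: 5 µM primary single dose, 0.1% DMSO, 0.02–20 µM confirmation series; incubation: 24 h compound exposure at 37°C, 5% CO2; signal: beta-catenin immunofluorescence imaging with DAPI; evaluation: % activation, nuclear-to-cytoplasmic median beta-catenin signal ratio per cell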
NPY-Y1 PAM-ag: NPY-Y1 receptor potentiators or agonists, primary screen, cell-based | Neuropeptide Y receptor type 1 (Homo sapiens), P25929 | NPY-Y1 expressing cells, potentiator/agonist activation | activation, % at 3.6 µM | 220,000 tested, 0.37% active | AID 1304, 2008; in the data active = activation above about 33%, passing the limit was not always enough;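 also: cells stimulated with NPY at EC10 then isoproterenol at EC100; 0% = low agonist plus stimulus and 100% = saturating agonist plus stimulus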
Target sequence (P25929 whole entry, looked up): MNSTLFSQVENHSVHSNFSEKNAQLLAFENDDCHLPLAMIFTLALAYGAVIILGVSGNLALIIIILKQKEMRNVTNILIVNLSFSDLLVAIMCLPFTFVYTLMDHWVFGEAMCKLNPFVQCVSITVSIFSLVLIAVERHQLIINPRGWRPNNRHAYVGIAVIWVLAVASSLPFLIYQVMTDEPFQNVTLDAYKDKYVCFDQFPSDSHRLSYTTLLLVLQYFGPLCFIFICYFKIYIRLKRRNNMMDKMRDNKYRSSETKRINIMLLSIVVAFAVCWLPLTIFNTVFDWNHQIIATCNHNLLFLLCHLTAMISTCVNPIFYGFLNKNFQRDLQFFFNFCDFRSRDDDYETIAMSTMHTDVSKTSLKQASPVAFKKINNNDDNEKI
NPY-Y1 antag: NPY-Y1 receptor antagonists, primary screen, cell-based; Neuropeptide Y receptor type 1 (Homo sapiens), P25929; inhibition, % at 3.6 µM; HEK293-CNG Y1 cells, membrane potential fluorescence; NPY at EC95, then isoproterenol; 200,000 tested, 1% active;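 active = inhibition above the campaign mean inhibition of all tested compounds plus 3 SD, cut at about 20% in these data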;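 also: 0% = DMSO wells given NPY plus isoproterenol and 100% = isoproterenol alone without NPY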
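Assay system: HEK293 Y1/CNG channel cell line; Doses: single compound dose of 3.6 µM, 0.4% DMSO; Timing: dye 3 h, compound 60 min room temperature, stimulation 45 min; Technique: Membrane-potential fluorescent dye readout; Measure: % inhibition of NPY effect.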
NPY-Y2 antag: NPY-Y2 receptor antagonists, primary screen, cell-based. Neuropeptide Y receptor type 2 (Homo sapiens), P49146. 140,000 tested, 0.99% active. inhibition, % at 2.7 µM. NPY-Y2 expressing cells, antagonist mode. AID 793, 2007; in the data active = inhibition above about 17%;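 also: 0% = vehicle with agonist challenge and 100% = reference antagonist with challenge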
MT stabilize HCS: microtubule stabilizers in HeLa cells, primary screen, imaging, high-content imaging | HeLa tubulin immunostaining HCS, 24 h; share of cells brighter than vehicle mean+2SD | % tubulin-high responders, % at 10 µM | 200,000 tested, 0.83% active;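 active = plate Z-score above 3 for both tubulin-high and condensed-nucleus cell shares, with cell loss under 80%, at 10 µM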;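 also: anti alpha tubulin signal scored within the nucleus-defined area of each cell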
NPY2 pot ag: NPY-Y2 potentiators or agonists, primary screen, cell-based. activation, % at 3.6 µM. Neuropeptide Y receptor type 2 (Homo sapiens), P49146. cells expressing NPY-Y2, potentiator/agonist read-out. 220,000 tested, 0.45% active; in the data active = activation above about 27%;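 also: cells stimulated with NPY near EC25 plus isoproterenol at EC100; 0% = vehicle plus submaximal agonist and 100% = vehicle plus saturating agonist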
NPY1 antag ctr: NPY-Y1 receptor antagonists, selectivity check, counter-screen for NPY-Y2 antagonist project, cell-based; AID 1256, 2008; inhibition, % at 3.6 µM; cell-based NPY-Y1 antagonism counterscreen; 710 tested, 19% active; shares compounds with NPY-Y2 antag; in the data active = inhibition above about 20%;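 also: cells challenged with NPY then isoproterenol with cAMP sensed through a CNG channel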
NPY2 antag conf: NPY-Y2 receptor antagonists, retest of hits, confirmation, HEK293-CNG cells, membrane potential fluorescence, triplicate | shares compounds with NPY-Y2 antag | HEK293 NPY-Y2 CNG channel | inhibition, % at 2.8 µM | 710 tested, 32% active | AID 1257, 2008;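 active = mean inhibition of triplicate wells above the hit cutoff set in the primary screen, cut at about 17% in these data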;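 also: 0% = DMSO with NPY challenge and 100% = BIIE0246 high control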
Numbers without * were called inactive; nt = no result shown. Most compounds without a hit are left out; they make up all but 2.6% or so of the library.

SMILES	b-catenin transl	NPY-Y1 PAM-ag	NPY-Y1 antag	NPY-Y2 antag	MT stabilize HCS	NPY2 pot ag	NPY1 antag ctr	NPY2 antag conf
CSc1nnc2c3cc(C)ccc3n(Cc3ccccc3)c2n1	-2	-15	5	28*	1	5	23*	42*
CCC(C)(C)NC(=O)c1ccc(S(=O)(=O)N2CCCCCC2)cc1	-4	-12	-1	nt	2	-10	nt	nt
CC(C)Nc1nc(NC(C)C)nc(SCC(N)=O)n1	1	-2	1	nt	1	-1	nt	nt
O=c1c2ccccc2nc(SCc2ccccc2)n1Cc1ccco1	-1	-7	-2	2	5	-8	nt	nt
COc1cc(C)c(Cl)cc1S(=O)(=O)NCc1ccco1	-2	12	15	2	5	7	nt	nt
CCOC(=O)Cc1nnc(NC(=O)CSc2nnc3c(n2)[nH]c2ccccc23)s1	0	12	0	nt	2	3	nt	nt
O=C(NCc1ccccn1)c1ccc(CNS(=O)(=O)c2ccc(F)cc2)cc1	-3	20	2	6	2	-1	nt	nt
Cc1ccc(SCc2nc3ccccc3n2CC(=O)Nc2c(C)cccc2C)cc1	0	5	12	19*	3	-8	4	5
CNCc1ccccc1Sc1ccc(OC)cc1	1	-34	5	20*	4	-17	2	6
CCCCOC(=O)Nc1ccc(S(=O)(=O)Nc2ccc([N+](=O)[O-])cc2)cc1	0	29	-1	1	2	27	nt	nt
COc1ccc(N2CCN(Cc3nc4c(c(=O)n(C)c(=O)n4C)n3Cc3cccc(C)c3)CC2)cc1	-1	2	-1	24*	3	2	3	3
COc1ccccc1N1CCN(C(c2cccs2)C(C)NC(=O)c2cccs2)CC1 (centres undefined)	0	-18	-3	6	4	1	nt	nt
O=C(O)CCNS(=O)(=O)c1ccc2c(c1)Cc1ccccc1-2	-1	-19	5	27*	3	-30	8	10
CCN(c1ccccc1)S(=O)(=O)c1ccc(Cl)c(NC(=O)CSc2n[nH]c(N)n2)c1	-3	15	4	2	4	14	nt	nt
COc1cccc(-c2cc(C(=O)N3CCCc4ccccc43)no2)c1	-1	-25	17	19*	3	0	17	9
N#Cc1ccc(CSc2nnc(-c3cccnc3)n2-c2ccccc2)cc1	-10	15	1	-1	4	9	nt	nt
COc1ccc(OC)c(C2=Nn3c(nnc3-c3cccc(OC(C)C)c3)SC2)c1	-1	-22	2	8	2	-4	nt	nt
CCOc1ccc(N(CC(=O)NC2CCCC(C)C2C)S(=O)(=O)c2c(C)noc2C)cc1 (centres undefined)	0	-7	7	20*	9	14	4	6
CCS(=O)(=O)N1Cc2ccccc2CC1C(=O)NCC12CC3CC(CC(C3)C1)C2 (centres undefined)	2	-10	17	6	2	-24	nt	nt
Cc1nc2ccccc2c2oc(C(=O)NC3CC3)cc12	nt	-1	0	0	2	5	nt	nt
CCOc1ccc(OCCSc2nnnn2C2CCCCC2)cc1	0	-21	19	17*	2	-22	9	14
CC(C)CCNC(=O)CCCC1=NS(=O)(=O)c2ccccc2N1	1	-6	-2	4	4	7	nt	nt
COC(=O)c1cc(Cl)c(NC(=O)c2ccc(C(C)(C)C)cc2)cc1OC	0	-70	10	18*	3	-46	16	31*
CC(Sc1nnc2ccccn12)C(=O)Nc1ncc(Cl)cc1Cl (centres undefined)	-2	-1	4	14	3	3	nt	nt
CCN(CC)C(=O)c1c2c(nc3ccccc13)-c1ccccc1CC2	-1	-21	2	4	5	-19	nt	nt
SMILES	b-catenin transl	NPY-Y1 PAM-ag	NPY-Y1 antag	NPY-Y2 antag	MT stabilize HCS	NPY2 pot ag	NPY1 antag ctr	NPY2 antag conf
C=CCNC(=S)/N=c1/ccccn1CC	0	15	nt	nt	nt	3	nt	nt
Cc1ccccc1NC(=O)OCc1cccnc1Oc1ccc(Cl)cc1	-1	-35	9	nt	5	-20	nt	nt
Cc1ccccc1-n1c(SCC(=O)N/N=C/c2sccc2C)nc2ccccc2c1=O	0	13	-3	-2	14*	12	nt	nt
CC(C)COC(=O)c1cccc2c1-c1ccccc1/C2=N\O	22	-42	13	22*	3	-8	17	39*
COCCNC(=S)N(CCc1c(C)[nH]c2ccccc12)Cc1ccco1	-8	-3	3	nt	5	-1	nt	nt
COc1ccc(Nc2nc(N3CCCC3)c3ccccc3n2)cc1	0	-24	14	32*	4	4	24*	34*
COc1ccc(/C(O)=C2/C(=O)C(=O)N(CCN3CCOCC3)C2c2ccccn2)cc1 (centres undefined)	0	-7	-2	2	4	-19	nt	nt
Cc1nc2c(C)cccc2c2c1CCN2c1ccccc1F	0	-15	nt	nt	nt	-14	nt	nt
CCOC(=O)c1c(NC(=O)C2C3C=CC(CC3)C2C(=O)O)sc(C)c1C (centres undefined)	-2	18	2	18*	2	14	0	3
Cc1ccc(NC(=S)/N=C(\N)Nc2nc(C)c3cc(C)ccc3n2)c(C)c1	-2	-7	15	18*	3	3	16	20*
CN1CCN(c2ccccc2NC(=O)c2sc3ccccc3c2Cl)CC1	-4	-11	9	nt	5	-11	nt	nt
Cc1ccc(N=Nc2c(N)[nH]n3c(=O)cc(C)nc23)cc1	0	-4	2	2	4	7	nt	nt
COc1ccc(-c2cc(C(F)(F)F)nc(NCc3ccco3)n2)cc1OC	0	-3	9	18*	4	-17	15	13
O=C(OCc1nnc(-c2ccccc2)o1)c1ccc2c(c1)OCO2	-2	-21	11	20*	2	-33	18	16
COc1ccc(NC(=O)c2ccc(C(=O)c3cc(OC)ccc3OC)cc2)cc1	2	-1	2	1	1	12	nt	nt
Cn1c(-c2sc3ccccc3c2Cl)n[nH]c1=S	-12	-30	18	17*	3	-26	15	12
